According to ChEMBL document CHEMBL1156875, “Anti-influenza drug discovery: structure-activity relationship and mechanistic insight into novel angelicin derivatives” (J Med Chem, 2010):
Activity calls are given as the source filed them. The rule behind the calls is not given here.

Tests used:
Influenza A virus [1] = assay: Antiviral activity against human influenza A virus A/WSN/33 (H1N1) in MDCK cells assessed as reduction of plaque formation at 20 nM; assay type: functional, A/WSN/1933(H1N1); design: scale not given: the % may be the effect or the level left
How it was run: (§1)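 Six-well MDCK monolayers (5.5 × 10^5 cells/well, overnight) infected with about 125 PFU/well of A/WSN/33 with or without compound, adsorbed 1 h at 37 C, then washed with HBSS. Agarose 0.3% overlay in trypsin-containing serum-free medium carrying the same compound level, 48 h at 37 C, 5% CO2. Fixed, crystal violet stained, plaques counted relative to virus control.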

Influenza A virus [2] = assay: Antiviral activity against human influenza A virus A/WSN/33 (H1N1) in MDCK cells assessed as prevention of progeny formation up to 4 hrs by time-of-addition study; assay type: functional, organism-based; details: A/WSN/1933(H1N1)
How it was run: (§2)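 MDCK (2.4 × 10^5 cells/well, six-well) infected at MOI 0.001 on ice for 1 h, washed, fresh medium set as 0 h pi. Compound at 1 μM present only during −1 to 0, 0-2, 2-4, 4-6 or 6-8 h, then washed off. Incubated in fresh medium to 12 h pi; supernatant virus yield titrated by plaque assay.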

Influenza A virus [3] = assay: Antiviral activity against human influenza A virus A/WSN/33 (H1N1) assessed as inhibition of guinea pig red blood cells at 25 uM by hemagglutinination inhibition assay; assay type: functional, organism-based; details: A/WSN/1933(H1N1)
How it was run: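 Hemagglutination inhibition format: A/WSN/33 attachment to guinea pig red blood cells tested with compound at 25 μM.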

Influenza A virus [4] = assay: Antiviral activity against human influenza A virus A/WSN/33 (H1N1) in MDCK cells assessed as reduction of virus-induced cytopathic effect; assay type: functional, organism-based; details: A/WSN/1933(H1N1)
How it was run: (§3)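 MDCK cells (1.1 × 10^5 cells/mL in DMEM + 10% FBS) grown 24-30 h at 37 C to about 90% confluency. Virus (100 TCID50) premixed with serially diluted compound, adsorbed 1 h at 37 C. Overlay of serum-free DMEM with trypsin 2.5 μg/mL and 0.1% DMSO, then 72 h at 37 C. Formaldehyde fixation, crystal violet stain, A570. IC50 = 50% CPE reduction versus virus control. Triplicate, at least two runs.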

Influenza A virus [5] = assay: Antiviral activity against human influenza A virus A/WSN/33 (H1N1) in MDCK cells assessed as reduction of NP protein by immunofluorescence microscopic analysis; assay type: functional, organism-based; details: A/WSN/1933(H1N1)
How it was run: (§4)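 Influenza-infected MDCK cells examined by immunofluorescence microscopy with anti-dsRNA, anti-NP and anti-M1 antibodies to visualise viral RNA and proteins.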

Influenza A virus [6] = assay: Antiviral activity against human influenza A virus A/WSN/33 (H1N1) in MDCK cells assessed as reduction of plaque formation at 100 nM; assay type: functional, organism-based; details: A/WSN/1933(H1N1); how it was run: as §1
Influenza A virus [7] = assay: Antiviral activity against human influenza A virus A/WSN/33 (H1N1) in MDCK cells assessed as reduction of dsRNA by immunofluorescence microscopic analysis; assay type: functional, organism-based; details: A/WSN/1933(H1N1); how it was run: as §4
Influenza A virus [8] = assay: Antiviral activity against human influenza A virus A/WSN/33 (H1N1) in MDCK cells assessed as prevention of progeny formation after 4 to 8 hrs by time-of-addition study; assay type: functional, organism-based; details: A/WSN/1933(H1N1); how it was run: as §2
Influenza B virus [9] = assay: Antiviral activity against human influenza B virus B/TW/70325/05 in MDCK cells assessed as reduction of virus-induced cytopathic; assay type: functional, organism-based; details: B/TW/70325/05, MDCK; how it was run: as §3
Influenza A virus [10] = assay: Antiviral activity against human influenza A virus A/TW/3446/04 (H3N2) in MDCK cells assessed as reduction of virus-induced cytopathic effect; assay type: functional, organism-based; how it was run: as §3
Influenza B virus [11] = assay: Antiviral activity against human influenza B virus B/TW/99/07 in MDCK cells assessed as reduction of virus-induced cytopathic; assay type: functional, organism-based; details: B/TW/99/07, MDCK; how it was run: as §3
Influenza A virus [12] = assay: Antiviral activity against human influenza A virus A/WSN/33 (H1N1) in MDCK cells assessed as reduction of M1 protein by immunofluorescence microscopic analysis; assay type: functional, organism-based; details: A/WSN/1933(H1N1); how it was run: as §4
Influenza A virus [13] = assay: Antiviral activity against human influenza A virus A/TW/141/04 (H1N1) in MDCK cells assessed as reduction of virus-induced cytopathic effect; assay type: functional, organism-based; how it was run: as §3
[14] = Cytotoxicity against MDCK cells after 72 hrs; assay type: cell-based, Canis lupus familiaris; details: dog
How it was run: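 Uninfected MDCK monolayers (seeded at 1.1 × 10^5 cells/mL, grown 24-30 h to about 90% confluency) exposed to graded compound concentrations for 72 h at 37 C. Read by formaldehyde fixation, 0.1% crystal violet staining and absorbance at 570 nm. CC50 = concentration reducing viability to 50% of control. Triplicate, repeated at least twice.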

Influenza B virus [15] = assay: Antiviral activity against human influenza B virus B/TW/710/05 in MDCK cells assessed as reduction of virus-induced cytopathic; assay type: functional, organism-based; details: B/TW/710/05, MDCK; how it was run: as §3

Cc1cc(=O)oc2c1ccc1oc(C(=O)c3cccs3)c(-c3ccccc3)c12
Activity (Influenza A virus [1]): 50%
Activity (Influenza A virus [2]): Active
Activity (Influenza A virus [3]): inactive
IC50 (Influenza A virus [4]): 70 nM
Activity (Influenza A virus [5]): Active
Activity (Influenza A virus [6]): Active
Activity (Influenza A virus [7]): Active
Activity (Influenza A virus [8]): inactive
IC50 (Influenza B virus [9]): 90 nM
IC50 (Influenza A virus [10]): 150 nM
IC50 (Influenza B virus [11]): 40 nM
Activity (Influenza A virus [12]): Active
IC50 (Influenza A virus [13]): 90 nM
CC50 at 72 h [14]: > 25000 nM
IC50 (Influenza B virus [15]): 90 nM
